Experimental data reported in ChEMBL document CHEMBL1135550, “Highly potent geminal bisphosphonates. From pamidronate disodium (Aredia) to zoledronic acid (Zometa)” (J Med Chem, 2002).

The molecules below were run on Rattus norvegicus (assay: Effective dose after subcutaneous administration to TPTX rats for 50% reduction of hypercalcemia). Details: sc.
Format: functional
Procedure, shortened: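 Young male rats (130-150 g) were thyroparathyroidectomized and allowed 4 days to recover, then fasting serum was sampled. Animals with serum Ca above 1.88 mM were discarded, and the rest were randomized into groups of 5. On days 5-8, 1,25(OH)2D3 (125 pmol/kg sc) was given with graded sc doses of bisphosphonate, and total serum calcium was measured. ED50 is the sc dose halving the hypercalcemia.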

| SMILES | ED50 |
| --- | --- |
| O=P(O)(O)C(O)(CCN1CCCCCCC1)P(=O)(O)O | > 0.3 mg/kg |
| CCc1cnc(NC(P(=O)(O)O)P(=O)(O)O)s1 | 0.0015 mg/kg |
| O=P(O)(O)C(O)(CCNCCCCc1ccccc1)P(=O)(O)O | 0.001 mg/kg |
| CC(CC(O)(P(=O)(O)O)P(=O)(O)O)N(C)C (stereo unspecified) | 0.018 mg/kg |
| CCCCN(CCCOc1ccccc1)CCC(O)(P(=O)(O)O)P(=O)(O)O | 0.5 mg/kg |
| CN(C)C(P(=O)(O)O)P(=O)(O)O | > 3 mg/kg |
| O=P(O)(O)C(Nc1ncc[nH]1)P(=O)(O)O | ~0.5 mg/kg |
| O=P(O)(O)C(O)(CCN1CCCCC1)P(=O)(O)O | 0.0056 mg/kg |
| CN(CCCSc1ccccc1)CCC(O)(P(=O)(O)O)P(=O)(O)O | 0.00033 mg/kg |
| O=P(O)(O)C(N1CCCCCC1)P(=O)(O)O [N-(HEXAMETHYLENEIMINO)METHYLENEBISPHOSPHONIC ACID] | 0.04 mg/kg |
| O=P(O)(O)C(O)(CCCCCN1CCC(c2ccccc2)CC1)P(=O)(O)O | > 0.3 mg/kg |
| O=P(O)(O)C(O)(C1CCCNC1)P(=O)(O)O (stereo unspecified) | 0.25 mg/kg |
| O=P(O)(O)C(NC1CCCCCC1)P(=O)(O)O [INCADRONIC ACID] | 0.007 mg/kg |
| O=P(O)(O)C(O)(CCN1CCC(c2ccccc2)C1)P(=O)(O)O (stereo unspecified) | 0.07 mg/kg |
| CCCCc1cnc(NC(P(=O)(O)O)P(=O)(O)O)s1 | 0.0009 mg/kg |
| CN(CCCCCCc1ccccc1)CCC(O)(P(=O)(O)O)P(=O)(O)O | 1.5 mg/kg |
| O=P(O)(O)C(O)(CCNCCCc1ccccc1)P(=O)(O)O | 0.02 mg/kg |
| CCCN(CCCOc1ccccc1)CCC(O)(P(=O)(O)O)P(=O)(O)O | 0.01 mg/kg |
| CN1CCN(CCC(O)(P(=O)(O)O)P(=O)(O)O)CC1 | ~0.4 mg/kg |
| CN(CCCCc1ccccc1)CCC(O)(P(=O)(O)O)P(=O)(O)O | 0.0004 mg/kg |
| CC(=O)NCCC(O)(P(=O)(O)O)P(=O)(O)O | > 1 mg/kg |
| O=P(O)(O)C(O)(Cc1c[nH]c(-c2ccccc2)n1)P(=O)(O)O | > 3 mg/kg |

| SMILES | ED50 |
| --- | --- |
| O=P(O)(O)C(O)(CCN1CCC(c2ccccc2)CC1)P(=O)(O)O | ~0.011 mg/kg |
| O=P(O)(O)C(Cc1nccs1)P(=O)(O)O | 0.2 mg/kg |
| COc1ccc(OCCCN(C)CCC(O)(P(=O)(O)O)P(=O)(O)O)cc1 | 0.0012 mg/kg |
| CN(C)CCC(O)(P(=O)(O)O)P(=O)(O)O [OLPADRONIC ACID] | 0.012 mg/kg |
| O=P(O)(O)C(O)(Cc1ncc[nH]1)P(=O)(O)O | 0.005 mg/kg |
| CN(CCCc1ccc(Cl)cc1)CCC(O)(P(=O)(O)O)P(=O)(O)O | 0.0007 mg/kg |
| O=P(O)(O)C(Nc1nccs1)P(=O)(O)O | 0.005 mg/kg |
| Cc1cccc(OCCCN(C)CCC(O)(P(=O)(O)O)P(=O)(O)O)c1 | 0.0017 mg/kg |
| O=P(O)(O)C(Nc1nccn1Cc1ccccc1)P(=O)(O)O | 0.075 mg/kg |
| O=P(O)(O)C(O)(CCCN1CCCC1)P(=O)(O)O | 0.025 mg/kg |
| CN(CCCOc1ccc(F)cc1)CCC(O)(P(=O)(O)O)P(=O)(O)O | 0.0006 mg/kg |
| CC(N)CC(O)(P(=O)(O)O)P(=O)(O)O (stereo unspecified) | 0.0034 mg/kg |
| O=P(O)(O)C(Nc1nc2ccccc2s1)P(=O)(O)O | > 3 mg/kg |
| O=P(O)(O)C(O)(Cn1cccn1)P(=O)(O)O | > 0.3 mg/kg |
| NCC(O)(P(=O)(O)O)P(=O)(O)O | 0.15 mg/kg |
| NCCCCC(O)(P(=O)(O)O)P(=O)(O)O | 0.02 mg/kg |
| CN(CCCSc1ccc(Cl)cc1)CCC(O)(P(=O)(O)O)P(=O)(O)O | 0.0078 mg/kg |
| O=P(O)(O)C(O)(CCN1CCN(c2ccccc2)CC1)P(=O)(O)O | > 10 mg/kg |
| O=P(O)(O)C(O)(Cn1cncn1)P(=O)(O)O | 0.6 mg/kg |
| CCCCCN(C)C(C)CC(O)(P(=O)(O)O)P(=O)(O)O (stereo unspecified) | 0.065 mg/kg |
| CCCc1cnc(NC(P(=O)(O)O)P(=O)(O)O)s1 | 0.002 mg/kg |
| NCCCCCC(O)(P(=O)(O)O)P(=O)(O)O [NERIDRONIC ACID] | 0.06 mg/kg |

| SMILES | ED50 |
| --- | --- |
| O=P(O)(O)C(O)(C1CCNCC1)P(=O)(O)O | ~2.5 mg/kg |
| O=P(O)(O)C(O)(CCN1CCC(c2cccc(F)c2)CC1)P(=O)(O)O | 0.03 mg/kg |
| O=P(O)(O)C(O)(CCN1CCC(c2ccc(Cl)cc2)C1)P(=O)(O)O (stereo unspecified) | 0.0035 mg/kg |
| O=P(O)(O)C(N1CCCC1)P(=O)(O)O | > 2 mg/kg |
| CN(C)CCC(P(=O)(O)O)P(=O)(O)O | 0.1 mg/kg |
| O=P(O)(O)C(O)(Cc1nccn1Cc1ccccc1)P(=O)(O)O | 0.025 mg/kg |
| CN(CCOc1ccc(Cl)cc1)CCC(O)(P(=O)(O)O)P(=O)(O)O | 0.0017 mg/kg |
| CP(=O)(O)C(Nc1nccs1)P(C)(=O)O (stereo unspecified) | > 10 mg/kg |
| CCCCCN(C)CCC(O)(P(=O)(O)O)P(=O)(O)O [IBANDRONIC ACID] | 0.0011 mg/kg |
| O=P(O)(O)C(O)(C1CCCCN1)P(=O)(O)O (stereo unspecified) | 0.05 mg/kg |
| CN(CCCCOc1ccccc1)CCC(O)(P(=O)(O)O)P(=O)(O)O | 0.004 mg/kg |
| CC(C)c1cnc(NC(P(=O)(O)O)P(=O)(O)O)s1 | 0.2 mg/kg |
| Cc1[nH]cnc1CC(O)(P(=O)(O)O)P(=O)(O)O | 0.0015 mg/kg |
| Cn1ccnc1NC(P(=O)(O)O)P(=O)(O)O | 0.005 mg/kg |
| O=P(O)(O)C(O)(Cc1c[nH]cn1)P(=O)(O)O | 0.0003 mg/kg |
| CN(C)CCC(N)(P(=O)(O)O)P(=O)(O)O [LIDADRONIC ACID] | > 0.2 mg/kg |
| O=P(O)(O)C(Nc1nc2ccccc2[nH]1)P(=O)(O)O | > 10 mg/kg |
| O=P(O)(O)C(O)(CCNCCSc1ccccc1)P(=O)(O)O | > 0.2 mg/kg |
| O=P(O)(O)C(O)(CCNCCCOc1ccccc1)P(=O)(O)O | 0.0012 mg/kg |
| O=P(O)(O)C(O)(CCN1CCCC1)P(=O)(O)O | 0.01 mg/kg |
| CCN(CC)CCC(O)(P(=O)(O)O)P(=O)(O)O | 0.003 mg/kg |
| O=P(O)(O)C(N1CCCCC1)P(=O)(O)O | 0.8 mg/kg |

| SMILES | ED50 |
| --- | --- |
| O=P(O)(O)C(O)(CCCCCN1CCCC1)P(=O)(O)O | 0.25 mg/kg |
| Cn1ccnc1CC(O)(P(=O)(O)O)P(=O)(O)O | 0.0006 mg/kg |
| CN(CCCOc1ccc(Cl)cc1)CCC(O)(P(=O)(O)O)P(=O)(O)O | 0.0013 mg/kg |
| O=P(O)(O)C(Nc1ncc(CCc2ccccc2)s1)P(=O)(O)O | 0.0027 mg/kg |
| CCCN(C)CCC(O)(P(=O)(O)O)P(=O)(O)O | 0.003 mg/kg |
| O=P(O)(O)C(O)(C1CNC1)P(=O)(O)O | > 3 mg/kg |
| CC(CCc1ccccc1)NCCC(O)(P(=O)(O)O)P(=O)(O)O (stereo unspecified) | > 10 mg/kg |
| CNCCC(O)(P(=O)(O)O)P(=O)(O)O | ~0.015 mg/kg |
| O=P(O)(O)C(O)(CCN1CCCCCC1)P(=O)(O)O | 0.025 mg/kg |
| O=P(O)(O)C(Nc1ncc(-c2ccccc2)s1)P(=O)(O)O | > 1 mg/kg |
| O=P(O)(O)C(O)(CCNCCc1ccccc1)P(=O)(O)O | 0.3 mg/kg |
| O=P(O)(O)C(O)(CCc1c[nH]cn1)P(=O)(O)O | 0.02 mg/kg |
| Cc1ncn(CC(O)(P(=O)(O)O)P(=O)(O)O)c1C | 0.0015 mg/kg |
| CN(CCCCCCOc1ccccc1)CCC(O)(P(=O)(O)O)P(=O)(O)O | 7.5 mg/kg |
| CN(CCCOc1ccccc1)CCCC(O)(P(=O)(O)O)P(=O)(O)O | 0.1 mg/kg |
| O=P(O)(O)C(O)(CCCN1CCC(c2ccccc2)CC1)P(=O)(O)O | 0.1 mg/kg |
| O=P(O)(O)C(O)(CCNCCCSc1ccccc1)P(=O)(O)O | 0.007 mg/kg |
| CCN(CCCOc1ccccc1)CCC(O)(P(=O)(O)O)P(=O)(O)O | 0.02 mg/kg |
| O=P(O)(O)C(O)(CCn1ccnc1)P(=O)(O)O | 0.045 mg/kg |
| Cc1csc(NC(P(=O)(O)O)P(=O)(O)O)n1 | 0.1 mg/kg |
